Results from ChEMBL document CHEMBL2311523, “Identification of novel chromenone derivatives as interleukin-5 inhibitors” (Eur J Med Chem, 2013).

target: T1, Interleukin-5 (Mus musculus) (UniProt P04401); assay: Inhibition of IL-5 in mouse pro-B Y16 cells at 30 uM after 48 hrs by WST1 assay; assay type: cell-based
T1 sequence (whole entry): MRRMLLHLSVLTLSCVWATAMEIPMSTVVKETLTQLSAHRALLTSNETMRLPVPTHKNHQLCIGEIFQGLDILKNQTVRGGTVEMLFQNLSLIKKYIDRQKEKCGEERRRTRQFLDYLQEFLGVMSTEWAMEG
Procedure, shortened: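 IL-5-dependent mouse pro-B Y16 cells were stimulated with 3 units/mL mIL-5 and incubated 48 h with or without compound. Cell metabolism was read by WST-1 tetrazolium reduction as an index of IL-5-driven proliferation.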

Going from `N#Cc1ccc(C(=O)/C=C/c2coc3cccc(OCC4CCCCC4)c3c2=O)cc1` to `O=C(/C=C/c1coc2cccc(OCC3CCCCC3)c2c1=O)c1ccc(Cl)cc1`, the inhibition rises from 9.2% to 46.3%.

First: CC(C)(C)c1ccc(C(=O)/C=C/c2coc3cccc(OCC4CCCCC4)c3c2=O)cc1
Second: Cc1ccc(C(=O)/C=C/c2coc3cccc(OCC4CCCCC4)c3c2=O)cc1
The inhibition of the first is higher: 99.2% for the first, 57.5% for the second.

Going from `O=c1c(/C=C/C(O)c2ccc(Cl)cc2)coc2cccc(OCC3CCCCC3)c12` (racemic) to `O=c1c(/C=C/C(O)c2ccc(F)cc2)coc2cccc(OCC3CCCCC3)c12` (racemic), the inhibition falls from 93.5% to 93.2%.

First: Cc1ccc(C(O)/C=C/c2coc3cccc(OCC4CCCCC4)c3c2=O)cc1 (racemic)
Second: O=c1c(/C=C/C(O)c2ccc(O)cc2)coc2cccc(OCC3CCCCC3)c12 (racemic)
The inhibition of the first is higher: 93.2% for the first, 92.7% for the second.

First: O=C(/C=C/c1coc2cccc(OCC3CCCCC3)c2c1=O)c1ccc(O)cc1
Second: O=C(/C=C/c1coc2cccc(OCC3CCCCC3)c2c1=O)c1ccc(F)cc1
The inhibition of the first is higher: 99% for the first, 15.4% for the second.

Going from `CC(C)COc1cccc2occ(/C=C/C(O)c3ccc(O)cc3)c(=O)c12` (racemic) to `COc1cccc2occ(/C=C/C(O)c3ccc(O)cc3)c(=O)c12` (racemic), the inhibition rises from 20.6% to 21.3%.

Going from `O=C(/C=C/c1coc2cccc(OCC3CCCCC3)c2c1=O)c1ccc([N+](=O)[O-])cc1` to `COc1ccc(C(=O)/C=C/c2coc3cccc(OCC4CCCCC4)c3c2=O)cc1`, the inhibition falls from 11.8% to 9.3%.

Going from `CC(C)(C)c1ccc(C(O)/C=C/c2coc3cccc(OCC4CCCCC4)c3c2=O)cc1` (racemic) to `O=c1c(/C=C/C(O)c2ccc(C(F)(F)F)cc2)coc2cccc(OCC3CCCCC3)c12` (racemic), the inhibition rises from 15.7% to 92.7%.

First: O=C(/C=C/c1coc2cccc(OCC3CCCCC3)c2c1=O)c1ccccc1
Second: O=c1c(/C=C/C(O)c2ccccc2)coc2cccc(OCC3CCCCC3)c12 (racemic)
The inhibition of the first is lower: 17.2% for the first, 93.9% for the second.

First: O=c1c(/C=C/C(O)c2ccc([N+](=O)[O-])cc2)coc2cccc(OCC3CCCCC3)c12 (racemic)
Second: N#Cc1ccc(C(O)/C=C/c2coc3cccc(OCC4CCCCC4)c3c2=O)cc1 (racemic)
The inhibition of the first is lower: 93.8% for the first, 94.4% for the second.

Going from `O=C(/C=C/c1coc2cccc(OCC3CCCCC3)c2c1=O)c1ccc(C(F)(F)F)cc1` to `COc1ccc(C(O)/C=C/c2coc3cccc(OCC4CCCCC4)c3c2=O)cc1` (racemic), the inhibition rises from 42.7% to 93.6%.

First: CC(C)COc1cccc2occ(/C=C/C(=O)c3ccc(O)cc3)c(=O)c12
Second: COc1cccc2occ(/C=C/C(=O)c3ccc(O)cc3)c(=O)c12
The inhibition of the first is higher: 87.5% for the first, 32.3% for the second.

target: not listed separately; assay: Inhibition of IL-5 in mouse pro-B Y16 cells after 48 hrs by WST1 assay

Compound `O=c1c(-c2ccc(O)cc2)coc2cccc(OCC3CCCCC3)c12` has an IC50 of 5.8 µM.
